The record followed here is PMC2741613 (Journal of the American Chemical Society, 2009).

Read-outs that look alike come from different tables or passages of the source. Non-standard residues stand in square brackets, D forms with d. Residues, ends and D or L forms follow the SMILES beside them. F2Pmp = N[CH](Cc1ccc(C(F)(F)P(=O)(O)O)cc1)C(=O)O Some results are limits rather than exact numbers.

A word on the IC50: it is the midpoint of a concentration-inhibition curve.

The target in one assay is T1, TC-PTP (Homo sapiens, UniProt P17706).
T1 sequence (P17706 1-415): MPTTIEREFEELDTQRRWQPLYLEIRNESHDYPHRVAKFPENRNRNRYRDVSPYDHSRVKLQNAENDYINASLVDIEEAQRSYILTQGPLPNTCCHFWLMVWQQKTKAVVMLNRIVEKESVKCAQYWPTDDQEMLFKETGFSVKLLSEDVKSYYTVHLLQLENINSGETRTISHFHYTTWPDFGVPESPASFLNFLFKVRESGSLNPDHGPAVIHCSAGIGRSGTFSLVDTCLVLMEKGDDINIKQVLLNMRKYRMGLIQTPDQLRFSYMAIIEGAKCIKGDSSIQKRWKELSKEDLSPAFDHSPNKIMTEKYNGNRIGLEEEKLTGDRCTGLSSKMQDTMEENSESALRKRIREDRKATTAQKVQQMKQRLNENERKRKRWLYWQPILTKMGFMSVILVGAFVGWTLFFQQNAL
Nature of the assay: TC-PTP-catalyzed pNPP hydrolysis inhibition. Conditions: for IC50: pNPP 2 mM, pH 7.0, 25 °C; for fold enhancement relative to parent compound 5: IC50/affinity for TC-PTP versus compound 5. The format is biochemical. An outline of the steps: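 IC50: enzyme added last (10 nM or 0.4 nM final) to 2 mM pNPP (Km) plus varied test compound, 30 min at room temperature, NaOH quench, A405. Reversibility: enzyme preincubated with test compound 30 min before pNPP. Mode/Ki: 0.4 nM enzyme, varied pNPP and inhibitor, kinetic fit.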

For assay [1], the system named is tyrosine phosphorylation of EGFR in PTP1B−/− mouse embryo fibroblast cells. Nature of the assay: EGF-stimulated EGFR phosphorylation in cells. The format is cell-based. The following applies: 200 nM. An outline of the steps:
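PTP1B−/− mouse embryo fibroblasts were given test compound for 2 hr, then EGF 2 ng/mL for 10 min. Lysis in HEPES pH 7.4 buffer with pervanadate, fluoride and protease inhibitors, cleared at 15,000 rpm for 10 min, protein by BCA. EGFR immunoprecipitated from 1 mg lysate (4 °C, 2 h; protein A/G 2 h). SDS-PAGE, anti-pTyr immunoblot, ECL detection.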

Turning to `CC(=O)NCCCCC(NC(=O)C(Cc1ccc(C(F)(F)P(=O)(O)O)cc1)NC(C)=O)C(N)=O` (stereo not shown) [Compound 5] (Ac-[F2Pmp]-Lys(Ac)-NH2; configuration not given here), the 50% inhibitory concentration (IC50) at TC-PTP (read-out: IC50 for TC-PTP) is 2 µM.
Take `CCc1ccc(C(=O)NCCCCC(NC(=O)C(Cc2ccc(C(F)(F)P(=O)(O)O)cc2)NC(C)=O)C(N)=O)cc1` (stereo not shown) [Compound 6]: the “fold enhancement relative to parent compound 5” value on TC-PTP amounted to 12.5 fold. In addition, the 50% inhibitory concentration (IC50) at TC-PTP (read-out: IC50 for the TC-PTP-catalyzed reaction) worked out at 0.16 ± 0.02 µM.
As for `CCc1ccc(C(=O)NCCCCC(NC(=O)C(Cc2ccc(C(F)(F)P(=O)(O)O)cc2)NC(=O)C(Cc2ccccc2)NC(C)=O)C(N)=O)cc1` (stereo not shown) [Compound 7], the “fold enhancement relative to parent compound 5” value on TC-PTP is on record as 77 fold.
For `CCc1ccc(C(=O)NCCCCC(NC(=O)C(Cc2ccccc2)NC(=O)C(Cc2ccccc2)NC(=O)COC2CC(C)CCC2C(C)C)C(N)=O)cc1` (stereo not shown) [Compound 9], the IC50 on TC-PTP (read-out: IC50 for TC-PTP) is > 1 µM. Also, the “effect on EGFR phosphorylation” value in assay [1] is “no effect”.
As for `O=C(N[C@@H](Cc1ccc(C(F)(F)P(=O)(O)O)cc1)C(=O)O)OCC1c2ccccc2-c2ccccc21` [Fmoc-F2Pmp-OH, reference compound], the IC50 at TC-PTP (read-out: IC50 for TC-PTP) turned out to be 20 µM.
